The text below walks through data of ChEMBL document CHEMBL4613249, “Serendipitous Discovery of Leucine and Methionine Depletion Agents during the Search for Polyamine Transport Inhibitors” (J Med Chem, 2020).

The test system of series [1] is CHO-K1. As to the kind of experiment: Inhibition of polyamine transporter in DFMO-treated CHOK1 cells assessed as prevention of spermidine entry into cells by measuring rescue of DFMO-induced reduction in cell growth at 1 to 6 uM measured after 48 hrs in presence of amine oxidase suppressor aminoguanidine by MTS assay. It counts as cell-based. Particulars: Cricetulus griseus. In a few lines:
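CHO K1 cells (1000 cells/well) were pre-incubated 24 h with 1 mM aminoguanidine. They were then given fixed DFMO (4.2 mM) and spermidine (1 μM) plus increasing compound doses for 48 h at 37°C. EC50 is the concentration bringing MTS relative growth halfway between the DFMO+Spd and DFMO-only controls. Runs were done twice in triplicate, with SD.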

Series [2] deals with CHO-K1. Briefly: Cytotoxicity against CHOK1 cells assessed as effect on cell growth at < 7 uM measured after 48 hrs by MTS assay. It counts as cell-based, Cricetulus griseus. Particulars: chinese hamster, cho-k1, 48 h.
Series [3] concerns L3.6pl. As to the kind of experiment: Effect on polyamine level in human L3.6PL cells assessed as change in putrescine level at 2 to 7 uM measured after 72 hrs in presence of amine oxidase suppressor aminoguanidine by LCMS analysis. The note with it: in the assay text read “by N-dansylation and HPLC analysis” for “by LCMS analysis”. It counts as functional, cell-based. Summed up: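 L3.6pl cells, 50,000 cells/mL in 10 mL per Petri dish with 1 mM aminoguanidine, plated overnight. Dosed with compound at 2, 5 or 7 μM from PBS stocks, then 72 h at 37°C. Intracellular polyamines measured by N-dansylation and HPLC, in duplicate, as nmol/mg protein against a parallel untreated control.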

Series [4] deals with L3.6pl. Briefly: Cytotoxicity against human L3.6PL cells assessed as reduction in cell viability at 0.25 to 20 uM measured after 24 to 72 hrs by MTS assay. It counts as cell-based. Summed up: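 Time course in L3.6pl cells, 500 cells/well, with compound alone for 24, 48 and 72 h exposure at 37°C. Growth by MTS absorbance at 490 nm relative to untreated control.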
A general note: Tetrazolium dyes change colour on reduction, which living cells bring about.

Series [5] relates to L3.6pl. Briefly: Effect on polyamine level in human L3.6PL cells assessed as spermine level per mg protein in supernatant at 2 uM measured after 72 hrs in presence of amine oxidase suppressor aminoguanidine by LCMS analysis (reference value: 6152 +/- 5596 pmol/mg). It counts as functional.
For series [6], the system named is L3.6pl. As to the kind of experiment: Effect on polyamine level in human L3.6PL cells assessed as acetyl spermine level per mg protein in supernatant at 5 uM measured after 72 hrs in presence of amine oxidase suppressor aminoguanidine by LCMS analysis (reference value: 77 +/- 43 pmol/mg). It counts as functional.
Series [7] relates to L3.6pl. As to the kind of experiment: Effect on polyamine level in human L3.6PL cells assessed as agmatine level per mg protein in supernatant at 2 uM measured after 72 hrs in presence of amine oxidase suppressor aminoguanidine by LCMS analysis (reference value: 101 pmol/mg). It counts as functional.
In series [8] the test system is L3.6pl. As to the kind of experiment: Effect on polyamine level in human L3.6PL cells assessed as arginine level per mg protein in supernatant at 2 uM measured after 72 hrs in presence of amine oxidase suppressor aminoguanidine by LCMS analysis (reference value: 22121 +/- 10585 pmol/mg). It counts as functional.
For series [9], the system named is L3.6pl. Briefly: Effect on polyamine level in human L3.6PL cells assessed as leucine level per mg protein in supernatant at 5 uM measured after 72 hrs in presence of amine oxidase suppressor aminoguanidine by LCMS analysis (reference value: 18009 +/- 9061 pmol/mg). It counts as functional.
Series [10] deals with L3.6pl. As to the kind of experiment: Effect on polyamine level in human L3.6PL cells assessed as methionine level human L3.6PL cells assessed per mg protein in supernatant at 2 uM pretreated with aminoguanidine for 24 hrs followed by compound treatment after 72 hrs by LCMS analysis (reference value: 22834 +/- 1984 pmol/mg). It counts as functional.
In series [11] the test system is L3.6pl. Briefly: Effect on polyamine level in human L3.6PL cells assessed as methionine level human L3.6PL cells assessed per mg protein in supernatant at 5 uM pretreated with aminoguanidine for 24 hrs followed by compound treatment after 72 hrs by LCMS analysis (reference value: 22834 +/- 1984 pmol/mg). It counts as functional.
Series [12] has as its system L3.6pl. As to the kind of experiment: Effect on polyamine level in human L3.6PL cells assessed as phenylalanine level per mg protein in supernatant at 2 uM measured after 72 hrs in presence of amine oxidase suppressor aminoguanidine by LCMS analysis (reference value: 14299 +/- 7194 pmol/mg). It counts as functional.
Series [13] has as its target Large neutral amino acids transporter small subunit 1 (Homo sapiens) (UniProt Q01650). Briefly: Inhibition of LAT1-mediated amino acid transport in human L3.6PL cells assessed as reduction in intracellular methionine level measured after 72 hrs by LCMS analysis. It counts as cell-based. Summed up: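 L3.6pl cells (50,000 cells/mL, 10 mL, 1 mM aminoguanidine) were seeded in poly-lysine-treated 9 cm dishes and incubated overnight at 37°C. They were then dosed with compound at 2, 5 or 7 μM from PBS stocks (2, 5, 7 mM) and incubated 72 h. Runs were done in triplicate, with amino acid levels per mg protein.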

Series [14] in a line: Selectivity index, ratio of IC50 for cytotoxicity against CHOK1 cells assessed as reduction in cell viability after 48 hrs by MTS assay to IC50 for […] human L3.6PL cells assessed as reduction in cell viability after 48 hrs by MTS assay. In a few lines:
(§1)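 The ratio is of 48 h IC50 values from MTS growth assays. CHO K1/CHO-MG cells were plated at 1000 cells/well and L3.6pl at 500 cells/well, drug in PBS was added after overnight incubation, and absorbance was read at 490 nm. IC50 is 50% growth versus untreated control; runs were done twice in triplicate.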

The nature of series [15]: Selectivity index, ratio of IC50 for cytotoxicity against CHO-MG cells assessed as reduction in cell viability after 48 hrs by MTS assay to IC50 for […] human L3.6PL cells assessed as reduction in cell viability after 48 hrs by MTS assay. Summed up:
as §1

Series [16] has as its system CHO-K1. As to the kind of experiment: Induction of polyamine efflux in aminoguanidine pretreated CHOK1 cells assessed as reduction in cell viability measured after 72 hrs in presence of putrescine by MTS assay. It counts as ADME, cell-based, Cricetulus griseus. The note with it: chinese hamster, cho-k1, 72 h.
Series [17] relates to CHO-K1. As to the kind of experiment: Induction of polyamine efflux in aminoguanidine pretreated CHOK1 cells assessed as reduction in cell viability measured after 72 hrs in presence of spermine by MTS assay. It counts as ADME, cell-based, Cricetulus griseus. The note with it: chinese hamster, cho-k1, 72 h.
In series [18] the test system is CHO-MG. Briefly: Induction of polyamine efflux in aminoguanidine pretreated CHO-MG cells assessed as reduction in cell viability measured after 72 hrs in presence of putrescine by MTS assay. It counts as ADME, cell-based, Cricetulus griseus. Particulars: chinese hamster.
Series [19] relates to L3.6pl. As to the kind of experiment: Induction of polyamine import in human L3.6PL cells assessed as increase in intracellular Ant-44 uptake by measuring Ant-44 level per protein at 1 measured up to 72 hrs in presence of amine oxidase suppressor aminoguanidine by LCMS analysis (reference value: 2.15 +/- 0.1 nmol/mg). It counts as functional.
Series [20] concerns L3.6pl. As to the kind of experiment: Effect on polyamine level in human L3.6PL cells assessed as decrease in intracellular spermine level at 1 uM measured after 72 hrs in presence of amine oxidase suppressor aminoguanidine and Ant-44 by LCMS analysis. It counts as functional, cell-based. In a few lines: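 L3.6pl cells dosed with Ant-44 fixed at 2 μM plus increasing compound for 72 h at 37°C. Intracellular polyamines and Ant-44 given as nmol/mg protein, in duplicate, with a parallel untreated control.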

The target in series [21] is Large neutral amino acids transporter small subunit 1 (Homo sapiens) (UniProt Q01650). As to the kind of experiment: Induction of LAT1-mediated polyamine efflux in human L3.6PL cells assessed as increase in [3H]leucine efflux at 60 uM measured after 30 mins at 37 degC in presence of LAT1 inhibitor JPH-203 by scintillation counting method. It counts as cell-based.

Calls of active or inactive are those of the source. No cut-off for these calls is given here.

Sequence of Large neutral amino acids transporter small subunit 1 (Homo sapiens) (Q01650 whole entry): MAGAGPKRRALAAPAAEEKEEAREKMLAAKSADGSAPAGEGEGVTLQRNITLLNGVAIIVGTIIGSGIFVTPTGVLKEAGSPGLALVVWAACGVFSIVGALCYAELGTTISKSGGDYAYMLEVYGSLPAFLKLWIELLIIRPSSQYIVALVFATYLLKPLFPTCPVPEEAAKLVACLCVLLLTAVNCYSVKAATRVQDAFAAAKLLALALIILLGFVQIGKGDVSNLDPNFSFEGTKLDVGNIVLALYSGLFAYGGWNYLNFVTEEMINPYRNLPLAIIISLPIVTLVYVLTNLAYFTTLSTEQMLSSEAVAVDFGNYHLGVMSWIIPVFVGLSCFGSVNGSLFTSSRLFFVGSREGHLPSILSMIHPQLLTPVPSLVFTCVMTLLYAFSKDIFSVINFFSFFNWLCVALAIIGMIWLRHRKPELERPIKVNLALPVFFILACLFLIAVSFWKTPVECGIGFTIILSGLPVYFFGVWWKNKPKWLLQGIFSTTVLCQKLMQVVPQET

As for `CC(C)CCN1CCN([C@@H](CNCc2ccccc2)CC2CCCCC2)C[C@@H]1CC(C)C`, in series [1], the inhibition entry is “inactive”. For the same compound, the Activity entry in series [2] is listed as “Non-Toxic”; in series [4], “Toxic”; in [5], 2532 pmol/mg; in series [6], 36 pmol/mg; in [7] it was 297 pmol/mg; in series [8] it was 18396 pmol/mg. The Activity in [9] is given as 202092 pmol/mg; in series [10], 17686 pmol/mg; in series [11] it was 64036 pmol/mg; in [12], 11954 pmol/mg; in series [16] it was “Active”; in series [17] it was “Active”. Besides, the Activity entry was “Active” in series [18] and 2.08 nmol/mg in [19]. Moreover, the result in series [3] and in series [21] was inactive. For the same compound, in series [13], the inhibition result is “Dose-dependent effect”. For the same compound, the “Ratio IC50” value in series [14] and in series [15] was 2 throughout. The outcome in series [20] was Active.
